SMARCA2 act = increases SMARCA2 function in MMTV reporter cells; activation, % at 9.1 µM; actives 1% (n = 370,000); MG213 cells, MMTV-luciferase reporter, dexamethasone, overnight; in the data active = activation above about 7.8%;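 note: 0% = vehicle wells and 100% = reference activator wells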
TAG inh = reduces triacylglycerol accumulation in H9c2 cells | Nile Red lipid (TAG) fluorescence; cells loaded with 200 µM oleic acid | inhibition, % at 12.5 µM | actives 0.66% (n = 230,000) | AID 651582;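 active = pattern-corrected inhibition of lipid staining of at least 50% with the nuclear-stain viability signal not falling by more than 50%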;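 note: 0% = DMSO wells and 100% = triacsin C control wells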
Tb MetRS inh = blocks T. brucei methionyl-tRNA synthetase activity. inhibition, % at 11.9 µM. actives 0.4% (n = 360,000). AID 624268. purified T. brucei MetRS, ATP depletion, Kinase-Glo luminescence;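 active = inhibition above a per-plate cutoff of the control wells' mean inhibition plus 3 SD, cut at about 5.5% in these data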;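 note: 0% = DMSO wells median and 100% = median of wells with control inhibitor compound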
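Material: T. brucei methionyl-tRNA synthetase, purified; reagent: substrates ATP, L-methionine and bulk Escherichia coli tRNA; dosing: 11.9 µM single point; timing: 15 min plus 2 h at 25 °C; detection: luminescence of leftover ATP; evaluation: % inhibition; control set: DMSO-only wells as low control; replicates: singlicate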
AHR act = activators of human aryl hydrocarbon receptor; P35869; AHR-responsive luciferase reporter cells, luminescence; activation, % at 5 µM; actives 2.5% (n = 320,000); AID 2796; in the data active = activation above about 47%;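 note: 0% = vehicle wells and 100% = reference agonist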
Target sequence (P35869 whole entry, looked up): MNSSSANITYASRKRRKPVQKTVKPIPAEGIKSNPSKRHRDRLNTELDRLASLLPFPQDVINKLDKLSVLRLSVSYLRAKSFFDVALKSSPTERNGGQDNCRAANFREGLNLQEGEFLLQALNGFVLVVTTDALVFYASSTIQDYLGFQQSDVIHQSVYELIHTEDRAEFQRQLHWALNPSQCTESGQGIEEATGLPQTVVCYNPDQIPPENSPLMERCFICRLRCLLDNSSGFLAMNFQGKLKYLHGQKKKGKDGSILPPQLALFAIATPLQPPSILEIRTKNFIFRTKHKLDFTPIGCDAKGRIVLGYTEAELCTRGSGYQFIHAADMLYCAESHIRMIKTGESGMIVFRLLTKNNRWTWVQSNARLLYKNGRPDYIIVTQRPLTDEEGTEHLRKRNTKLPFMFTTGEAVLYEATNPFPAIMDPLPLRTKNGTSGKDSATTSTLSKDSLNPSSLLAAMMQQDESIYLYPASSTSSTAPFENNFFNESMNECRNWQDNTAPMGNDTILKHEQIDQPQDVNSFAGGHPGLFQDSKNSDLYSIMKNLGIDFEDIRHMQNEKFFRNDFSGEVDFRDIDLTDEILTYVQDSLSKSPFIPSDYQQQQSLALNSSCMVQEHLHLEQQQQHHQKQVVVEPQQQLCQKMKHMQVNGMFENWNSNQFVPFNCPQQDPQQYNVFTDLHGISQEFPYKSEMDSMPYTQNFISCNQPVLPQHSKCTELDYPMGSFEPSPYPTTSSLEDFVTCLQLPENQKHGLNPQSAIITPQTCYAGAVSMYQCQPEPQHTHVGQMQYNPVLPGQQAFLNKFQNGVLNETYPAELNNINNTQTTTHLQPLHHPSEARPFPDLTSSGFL
Efflux pump mplx = inhibitors of Candida antifungal efflux pumps expressed in yeast; S. cerevisiae Candida pump triplex, Nile Red efflux; inhibition, % at 10 µM; actives 0.44% (n = 330,000); AID 485275;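 active = plate passing quality check with inhibition over a set limit, or well fluorescence over plate mean plus 4 SD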;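 note: Nile Red retained in pooled yeast measured as flow cytometry median fluorescence; 0% = buffer negative control and 100% = Enniatin B positive control; higher means more Nile Red kept so more efflux inhibition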
* marks the source's active call; other numbers are inactive results; / = not tested or not shown. This is a sample that favours compounds with a hit; in the whole collection about 4.1% have one here.

SMILES | SMARCA2 act | TAG inh | Tb MetRS inh | AHR act | Efflux pump mplx
CSCCCNC(=O)Cn1nc(Cc2ccncc2)c2ccccc2c1=O | -1.2 | / | / | / | /
CC(C)(C)c1cc(C(=O)NCCCn2ccnc2)cc(C(C)(C)C)c1 | 0.0 | / | -0.3 | 9.2 | 0.0
Cc1cccc(NC(=O)CSc2ncnc3sc4c(c23)CCCC4)c1 | -0.1 | / | / | / | /
COc1ccccc1-c1nnc(NC(=O)OCC(C)C)s1 | 1.0 | 4.5 | 0.1 | 64.2* | -0.1
COc1ccc(NC(=O)c2cc(Br)ccc2Cl)c(OC)c1 | -3.8 | / | -1.1 | 107.0* | -0.3
CCCC[C@H](C(=O)N(C)c1cccc(OC)c1)[C@@H](O)c1ccc2ccccc2c1 | -2.6 | / | / | / | /
O=C(/C=C/c1ccco1)NC(=S)Nc1ccc(O)c(-c2nc3ccccc3s2)c1 | -2.4 | / | -0.6 | 80.4* | -0.2
COc1ccc(C(=O)N/N=C/c2ccc(OC)c(COc3ccccc3)c2)cc1 | 5.6 | 14.8 | -1.0 | 8.2 | -0.1
Clc1ccc(N2COC3c4cccc5cccc(c45)C32)cc1 (centres undefined) | -4.3 | -17.6 | 0.6 | 60.1* | -0.1
Cc1ccc(NC(=O)Nc2nc3ccccc3s2)cc1NC(=O)Nc1nc2ccccc2s1 | 3.5 | / | -1.1 | 53.8* | 0.0
CCn1cc(CCC(=O)Nc2ccc(Oc3cccnc3)cc2)c2ccccc21 | -1.1 | / | / | / | /
COC(=O)c1[nH]c2cc(OC)c(OC)cc2c1NC(=O)c1cccc(OC)c1 | 4.0 | 15.2 | -1.0 | 62.3* | 0.2
COc1cc(/C=C(/C(=O)c2cccs2)c2nc3ccccc3[nH]2)ccc1O | 2.8 | -21.3 | 1.3 | 56.9* | -0.1
COc1ccc2c(c1)CNC2CS(=O)(=O)NC1CCCC1 (centres undefined) | -1.4 | / | / | / | /
Cc1cccc(OCCOCCSc2ncccn2)c1 | -1.2 | -18.8 | -0.6 | 61.8* | 0.1
CC(=O)Nc1cccc(/C(C)=N/Nc2nc3ccccc3s2)c1 | 0.8 | 21.2 | -0.4 | 61.4* | 0.1
COCCNC(=S)N(C)[C@H]1C[C@H]2c3[nH]c4c(-c5ccc6c(c5)OCO6)cccc4c3CCN2C(=O)[C@H]1[C@H](C)O | -4.9 | / | / | / | /
COc1ccccc1/C=C/C(=O)NC(=S)NC(C)C | -0.2 | 11.7 | 0.8 | 67.8* | 0.1
O=C(CSc1nnc(COc2ccc(Cl)cc2Cl)o1)Nc1ccccn1 | -1.5 | -16.7 | 0.5 | -1.8 | 0.0
CCC(=O)NC(=S)Nc1ccc(OC)cc1OC | -2.3 | / | 0.4 | 69.9* | 0.2
O=C(Nc1ccc(NC(=O)c2cccs2)c(Cl)c1)c1ccco1 | 0.2 | 21.0 | -0.3 | 64.0* | -0.1
COc1cc(C(=O)NC2CCN(C)CC2)ccc1Nc1ncc2c(n1)N(Cc1ccccc1)CCC(=O)N2C | -1.1 | 87.4* | -0.1 | / | /
Cc1oc(-c2ccccc2F)nc1CS(=O)CC(=O)NCc1ccc2c(c1)OCO2 (centres undefined) | -1.4 | 0.0 | -1.0 | 50.0* | 0.0
Fc1ccc(-c2cc(-c3nnc4sc(Cc5cccs5)nn34)[nH]n2)cc1 | -0.2 | / | / | / | /
O=C(OCc1cn(Cc2cccc(F)c2F)nn1)N1CCCC1 | 1.6 | / | / | / | /
SMILES | SMARCA2 act | TAG inh | Tb MetRS inh | AHR act | Efflux pump mplx
O=C(N/N=C/c1ccc(O)c(O)c1O)/C(=C/c1ccc([N+](=O)[O-])cc1)NC(=O)c1ccccc1 | -4.5 | -13.8 | 12.3* | 25.9 | -0.1
Cc1ccc(OCc2cc(C(=O)N3CCCCCCC3)no2)cc1C | 5.5 | / | -0.3 | 1.3 | -0.1
COCCN1CCc2c(C)nc3c(-c4ccc(OC)c(OC)c4)cnn3c21 | 4.5 | / | 0.2 | 48.6* | 0.0
O=C(Nc1ccccc1)N(O)c1ccc(Cl)cc1 | 2.8 | / | 0.6 | 59.7* | 0.0
Cc1ccc(NC(=O)CCC(=O)NNC(=O)COc2ccc([N+](=O)[O-])cc2)cc1C | -2.3 | 3.8 | -0.2 | 53.3* | 0.0
Clc1ccc(/C=N/Nc2nnc(-c3ncc[nH]3)c3ccccc23)cc1 | 2.5 | -4.7 | -0.9 | 75.7* | 0.0
COc1ccc(NC(=O)C2(C)Cc3c(-c4ccc(NC(C)=O)cc4)ccnc3O2)cn1 (centres undefined) | -1.9 | 11.0 | 0.0 | / | /
O=C1C2C3C=CC(CO)(O3)C2C(=O)N1c1ccc(-c2ccccc2)cc1 (centres undefined) | / | / | / | 26.2 | 1.7*
Clc1cccc(-c2nc(NCCCN3CCOCC3)c3ccccc3n2)c1 | -2.9 | 18.4 | -1.6 | 13.5 | -0.3
C=CCN=C1NC(c2ccc(Cl)cc2)C(C(=O)OC)=C(C)N1Cc1ccccc1C(F)(F)F (centres undefined) | 0.6 | / | / | / | /
COc1ccc(-n2c(SCC(=O)Nc3ccc(S(=O)(=O)Nc4nccs4)cc3)nnc2-c2cccs2)cc1 | -4.6 | / | / | / | /
CC(C)(C)c1cc(Br)c(O)c(N=Nc2ccc(S(=O)(=O)N3CCOCC3)cc2)c1 | -0.6 | 84.8* | -0.2 | 2.5 | 0.0
Brc1ccc(N=NNc2ccccc2)cc1 | 5.8 | 8.3 | 0.8 | 57.6* | 0.1
COCCCNC(=O)CCC(=O)NNc1nc2ccccc2c2nc(-c3ccccc3)nn12 | -1.1 | / | -0.2 | 62.4* | 0.1
CS(=O)(=O)c1ccc2nc(NC(=O)CCC(=O)c3cccs3)sc2c1 | 0.6 | 20.7 | 0.1 | 52.5* | 0.3
COc1cccc(NC(=O)n2ccc3ccc(-c4ccc5ccn(C(=O)Nc6cccc(OC)c6)c5c4)cc32)c1 | -2.8 | / | / | / | /
OCCN(CCO)c1ncnc2c1oc1ccc(Br)cc12 | -0.1 | / | -1.0 | 71.5* | 0.2
Cc1cc(C)c(C(CC(=O)c2cccs2)C(C#N)C#N)c(C)c1 (centres undefined) | 5.6 | 15.3 | -0.5 | 58.1* | 0.1
Cc1occc1C(=O)N/N=C/C=C/c1ccccc1 | 7.9* | -15.6 | -0.4 | 6.3 | 0.0
COC(=O)[C@H](C(C)C)N(CCc1cn(Cc2ccc(C)cc2)nn1)S(=O)(=O)c1ccccc1Br | -3.6 | / | / | / | /
Cc1cccc2cc3ccccc3nc12 | -2.9 | -10.4 | -0.3 | 0.0 | 0.0
O=C(Nc1nnc(SCc2ccccc2)s1)C1=COCCO1 | 4.0 | -15.6 | -0.2 | 10.0 | 0.1
Cn1c(=O)[nH]c(=O)c2c1nc(CN1CCN(c3ccc(F)cc3)CC1)n2CCN1CCOCC1 | -2.1 | -6.5 | -0.4 | 1.9 | 0.0
Cc1cc(C)c(C#N)c(Sc2ccccc2N)n1 | -3.1 | / | -0.5 | 48.7* | 0.0
O=S(=O)(CS(=O)(=O)c1ccc(Br)cc1)c1ccc(Br)cc1 | -4.1 | / | / | / | /
SMILES | SMARCA2 act | TAG inh | Tb MetRS inh | AHR act | Efflux pump mplx
COc1ccc(C(=O)/C=C2\C(=O)Nc3ccc(Br)cc32)cc1 | 2.1 | -2.4 | -0.1 | / | /
COC(=O)CNc1c(-c2ccccn2)nc2ccc(Br)cn12 | 3.1 | -12.3 | -1.0 | 61.9* | 0.0
CCN1CCCCC(NC(=O)c2ccccc2C)C1=O (centres undefined) | 2.7 | / | / | / | /
CCc1cc2ccc(C)cc2nc1SCC(=O)N1CCN(C(=O)c2ccco2)CC1 | -1.4 | 8.5 | -1.0 | 51.9* | 0.4
NC(=O)c1ncn([C@@H]2O[C@H](C(=O)N[C@H](Cc3ccccc3)C(=O)N3CCN(c4ccc(Cl)cn4)CC3)[C@@H](O)[C@H]2O)n1 | -1.8 | / | / | / | /
Nc1nonc1N/N=C/c1c(O)ccc2ccccc12 | -2.1 | 15.4 | 0.0 | 14.2 | 0.0
COC(=O)[C@]12C[C@H](CC(=O)NCc3ccc(OC)c(OC)c3)C(=O)N(Cc3cccc4ccccc34)C1=C[C@H](C1CCCC1)O[C@@H]2C | -2.7 | / | / | / | /
CCN(CC)CCNC(=O)C(=O)Nc1ccc2c(c1)N(S(=O)(=O)c1cccs1)CCC2 | -1.1 | 9.4 | 0.1 | -1.2 | -0.1
Cc1nc(Nc2ccc(Cl)cc2)c2oc3ccccc3c2n1 | -2.7 | / | 0.2 | 78.4* | -0.3

Screening results from PubChem.
